# Assay results from ChEMBL document CHEMBL1149392, “PTP-1B inhibitors: cyclopenta[d][1,2]-oxazine derivatives” (Bioorg Med Chem Lett, 2006).
# How the values were obtained:
# [1] = molecular target: T1, Tyrosine-protein phosphatase non-receptor type 1 (Homo sapiens) (UniProt P18031); assay: Inhibitory activity against recombinant human PTP1B at 10 uM
# T1 sequence (whole entry): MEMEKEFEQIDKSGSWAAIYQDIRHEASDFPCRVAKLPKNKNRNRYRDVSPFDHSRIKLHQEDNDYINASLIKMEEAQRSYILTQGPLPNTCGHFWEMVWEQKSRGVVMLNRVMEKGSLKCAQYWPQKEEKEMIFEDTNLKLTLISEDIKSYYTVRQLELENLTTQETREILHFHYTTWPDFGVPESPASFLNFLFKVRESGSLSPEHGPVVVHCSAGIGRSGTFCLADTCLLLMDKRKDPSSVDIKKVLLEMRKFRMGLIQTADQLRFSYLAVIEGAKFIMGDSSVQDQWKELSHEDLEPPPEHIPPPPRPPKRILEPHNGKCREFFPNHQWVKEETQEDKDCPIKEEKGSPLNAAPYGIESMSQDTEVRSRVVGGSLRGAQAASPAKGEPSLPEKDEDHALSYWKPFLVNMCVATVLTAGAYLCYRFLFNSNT
# [2] = molecular target: Serine/threonine-protein phosphatase PP1-gamma catalytic subunit (Homo sapiens, UniProt P36873); assay: Inhibitory activity against Protein phosphatase 1
# Serine/threonine-protein phosphatase PP1-gamma catalytic subunit, sequence (P36873 whole entry): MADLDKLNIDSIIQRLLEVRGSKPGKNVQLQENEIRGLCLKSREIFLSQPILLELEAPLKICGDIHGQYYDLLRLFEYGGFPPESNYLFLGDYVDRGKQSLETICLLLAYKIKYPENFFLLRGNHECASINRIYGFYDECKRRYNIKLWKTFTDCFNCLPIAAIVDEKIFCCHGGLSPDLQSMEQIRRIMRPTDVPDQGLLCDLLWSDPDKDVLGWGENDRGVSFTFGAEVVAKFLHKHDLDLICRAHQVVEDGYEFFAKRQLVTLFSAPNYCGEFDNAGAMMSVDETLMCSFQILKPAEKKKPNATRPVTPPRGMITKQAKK
# Procedure, shortened: (§1)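 Selectivity panel of nine phosphatases, each assayed with fluorescein diphosphate at the same concentration as in the PTP-1B assay (20 μM). IC50 values (μM) reported.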
# [3] = molecular target: T2, Tyrosine-protein phosphatase non-receptor type 1 (Homo sapiens, UniProt P18031); assay: Inhibitory activity against recombinant human PTP1B
# T2 sequence (P18031 whole entry): T1 sequence (whole entry)
# Procedure, shortened: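 Recombinant human PTP-1B (0.1 μg) incubated with 20 μM fluorescein diphosphate and compound in 30 mM Tris, 75 mM NaCl, 0.67 mM EDTA, 1 mM DTT, pH 8.0, for 1 h at room temperature. Product fluorescein monophosphate read by fluorescence (ex 485 nm, em 538 nm). IC50 reported.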
# [4] = molecular target: Tyrosine-protein phosphatase YopH (Yersinia enterocolitica, UniProt P15273); assay: Inhibitory activity against YOP protein tyrosine phosphatase
# Tyrosine-protein phosphatase YopH, sequence (P15273 whole entry): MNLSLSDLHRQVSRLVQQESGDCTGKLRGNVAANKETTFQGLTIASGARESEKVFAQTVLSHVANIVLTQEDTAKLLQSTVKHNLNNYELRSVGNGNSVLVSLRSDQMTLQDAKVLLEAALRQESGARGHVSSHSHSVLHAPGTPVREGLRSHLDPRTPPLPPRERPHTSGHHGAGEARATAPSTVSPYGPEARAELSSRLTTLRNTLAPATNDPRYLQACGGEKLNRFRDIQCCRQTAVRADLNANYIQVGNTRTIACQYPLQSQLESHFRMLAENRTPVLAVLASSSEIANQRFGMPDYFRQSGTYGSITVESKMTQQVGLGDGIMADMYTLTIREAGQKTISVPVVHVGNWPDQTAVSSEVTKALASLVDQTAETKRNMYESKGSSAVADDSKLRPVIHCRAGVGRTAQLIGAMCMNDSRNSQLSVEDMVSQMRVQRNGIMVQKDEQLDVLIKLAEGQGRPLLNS
# Procedure, shortened: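 Counter-screen against Yop phosphatase within a nine-phosphatase selectivity panel. Fluorescein diphosphate substrate at 20 μM, the same level as in the PTP-1B assay. Potency is reported as IC50 (μM).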
# [5] = molecular target: Dual specificity protein phosphatase 3 (Homo sapiens, UniProt P51452); assay: Inhibitory activity against VH1-related phosphatase VHR; procedure, shortened: as §1
# Dual specificity protein phosphatase 3, sequence (P51452 whole entry): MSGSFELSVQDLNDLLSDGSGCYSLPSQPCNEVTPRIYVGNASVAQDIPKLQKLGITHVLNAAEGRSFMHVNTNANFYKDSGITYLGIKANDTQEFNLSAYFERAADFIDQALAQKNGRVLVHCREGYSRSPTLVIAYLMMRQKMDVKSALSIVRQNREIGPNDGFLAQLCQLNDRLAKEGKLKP
# [6] = Inhibitory activity against protein phosphatase type 2A; procedure, shortened: as §1
Compound,inhibition [1],IC50 [2],IC50 [3],IC50 [4],IC50 [5],IC50 [6]
NCc1ccc(C(=O)c2ccc3c(-c4ccc(OCC(=O)O)cc4)nocc2-3)cc1,97.2%,1.3 µM,2.16 µM,1.19 µM,,
COc1ccc(C(=O)c2ccc3c(-c4ccc(OCC(=O)O)cc4)nocc2-3)cc1,81.5%,35.2 µM,0.8 µM,5.71 µM,181 µM,> 10 µM
CCCCCCCCCCCCCCc1ccc(C(=O)c2ccc3c(-c4ccc(OCC(=O)O)cc4)nocc2-3)cc1,101%,0.22 µM,0.14 µM,0.55 µM,,
